According to ChEMBL document CHEMBL1138270, “Antimycobacterial activities of novel 1-(cyclopropyl/tert-butyl/4-fluorophenyl)-1,4-dihydro- 6-nitro-4-oxo-7-(substituted secondary amino)-1,8-naphthyridine-3-carboxylic acid” (J Med Chem, 2007):
In brackets after ≈: the same amount, converted by molar mass.

What was measured:
Vero = assay: Cytotoxicity against Vero cells after 72 hrs by MTT assay; format: cell-based; details: Chlorocebus sabaeus
Method in brief: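 Vero cells were exposed to serially diluted compound up to 62.5 µg/mL for 72 h. Viability was read by cellular conversion of MTT to formazan (CellTiter 96 non-radioactive proliferation assay), and IC50 was derived.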

[1] = system: Mycobacterium tuberculosis; assay: Antimycobacterial activity against Mycobacterium tuberculosis H37Rv by agar dilution method; format: functional
Method in brief: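 MIC was determined by agar dilution, in duplicate.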

[2] = system: Mycolicibacterium smegmatis; assay: Antimicrobial activity against Mycobacterium smegmatis by agar dilution method; format: functional
Method in brief: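 Agar dilution against M. smegmatis ATCC 14468; MIC determined in duplicate.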

[3] = Inhibition of Mycobacterium smegmatis DNA gyrase supercoiling activity; set-up: species or system Mycolicibacterium smegmatis
Method in brief: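 Gyrase purified from M. smegmatis was preincubated with compound in DMSO (5% DMSO in reaction). 400 ng relaxed pUC18 was added in 35 mM Tris-HCl pH 7.5, 5 mM MgCl2, 25 mM K-glutamate, 2 mM spermidine, 2 mM ATP, BSA, tRNA and 5% glycerol, 1 h at 37 °C. Samples were heat-inactivated, run on 1% agarose in TAE, and ethidium-stained; IC50 was derived.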

| SMILES | IC50 (Vero) | MIC [1] | MIC [2] | IC50 [3] |
| --- | --- | --- | --- | --- |
| CC1CN(c2nc3c(cc2[N+](=O)[O-])c(=O)c(C(=O)O)cn3C2CC2)CC(C)O1 (stereo unspecified) | > 161 µM | 4.02 µM (≈ 1.56 µg/mL) | 32.2 µM (≈ 12.5 µg/mL) |  |
| CC(C)(C)NC(=O)C1c2ccccc2CCN1c1nc2c(cc1[N+](=O)[O-])c(=O)c(C(=O)O)cn2C1CC1 (stereo unspecified) | 124 µM | 3.09 µM (≈ 1.56 µg/mL) | 24.7 µM (≈ 12.5 µg/mL) |  |
| COc1ccc(CC2C3=C(CCCC3)CCN2c2nc3c(cc2[N+](=O)[O-])c(=O)c(C(=O)O)cn3-c2ccc(F)cc2)cc1 (stereo unspecified) | < 53.5 µM | 10.7 µM (≈ 6.25 µg/mL) | 85.5 µM (≈ 50 µg/mL) |  |
| CC(C)(C)n1cc(C(=O)O)c(=O)c2cc([N+](=O)[O-])c(N3CCN(Cc4ccc5c(c4)OCO5)CC3)nc21 | > 123 µM | 1.53 µM (≈ 0.78 µg/mL) | 6.14 µM (≈ 3.13 µg/mL) |  |
| CN1CCN(c2nc3c(cc2[N+](=O)[O-])c(=O)c(C(=O)O)cn3C(C)(C)C)CC1c1ccccc1 (stereo unspecified) | > 134 µM | 0.84 µM (≈ 0.391 µg/mL) | 13.4 µM (≈ 6.25 µg/mL) |  |
| O=C(O)c1cn(C2CC2)c2nc(N3CCN(Cc4ccc5c(c4)OCO5)CC3)c([N+](=O)[O-])cc2c1=O | 127 µM | 3.16 µM (≈ 1.56 µg/mL) | 25.3 µM (≈ 12.5 µg/mL) |  |
| CC1CN(c2nc3c(cc2[N+](=O)[O-])c(=O)c(C(=O)O)cn3C(C)(C)C)CC(C)O1 (stereo unspecified) | 159 µM | 7.74 µM (≈ 3.13 µg/mL) | 15.4 µM (≈ 6.25 µg/mL) |  |
| O=C(O)c1cn(-c2ccc(F)cc2)c2nc(N3CCN(C(=O)c4ccco4)CC3)c([N+](=O)[O-])cc2c1=O | 123 µM | 3.07 µM (≈ 1.56 µg/mL) | 24.6 µM (≈ 12.5 µg/mL) |  |
| O=C(O)c1cn(C2CC2)c2nc(N3CCN(C(c4ccccc4)c4ccc(Cl)cc4)CC3)c([N+](=O)[O-])cc2c1=O (stereo unspecified) | 112 µM | 5.59 µM (≈ 3.13 µg/mL) | 22.3 µM (≈ 12.5 µg/mL) |  |
| O=C(O)c1cn(C2CC2)c2cc(N3CCNCC3)c(F)cc2c1=O [CIPROFLOXACIN] |  |  |  | 15.1 µM |
| CCN(CC)C(=O)C1CCCN(c2nc3c(cc2[N+](=O)[O-])c(=O)c(C(=O)O)cn3C2CC2)C1 (stereo unspecified) | > 137 µM | 3.41 µM (≈ 1.56 µg/mL) | 109 µM (≈ 50 µg/mL) |  |
| CC(C)(C)n1cc(C(=O)O)c(=O)c2cc([N+](=O)[O-])c(N3CCN(C(c4ccccc4)c4ccc(Cl)cc4)CC3)nc21 (stereo unspecified) | > 108 µM | 1.35 µM (≈ 0.778 µg/mL) | 174 µM (≈ 100 µg/mL) |  |
| O=C(O)c1cn(C2CC2)c2nc(N3CCSCC3)c([N+](=O)[O-])cc2c1=O | 166 µM | 8.32 µM (≈ 3.13 µg/mL) | 33.2 µM (≈ 12.5 µg/mL) |  |
| O=C(O)c1cn(-c2ccc(F)cc2)c2nc(N3CCC(n4c(=O)[nH]c5cc(Cl)ccc54)CC3)c([N+](=O)[O-])cc2c1=O | 53.9 µM | 2.69 µM (≈ 1.56 µg/mL) | 10.8 µM (≈ 6.25 µg/mL) |  |
| O=C(O)c1cn(C2CC2)c2nc(N3CCC4(CC3)OCCO4)c([N+](=O)[O-])cc2c1=O | 150 µM | 7.52 µM (≈ 3.13 µg/mL) | 30 µM (≈ 12.5 µg/mL) |  |
| CC(C)(C)n1cc(C(=O)O)c(=O)c2cc([N+](=O)[O-])c(N3CCN(C(=O)c4ccco4)CC3)nc21 | 133 µM | 3.32 µM (≈ 1.56 µg/mL) | 6.67 µM (≈ 3.13 µg/mL) |  |
| COc1ccc(CC2C3=C(CCCC3)CCN2c2nc3c(cc2[N+](=O)[O-])c(=O)c(C(=O)O)cn3C(C)(C)C)cc1 (stereo unspecified) | > 114 µM | 5.73 µM (≈ 3.13 µg/mL) | 11.4 µM (≈ 6.25 µg/mL) |  |
| O=C(O)c1cn(C2CC2)c2nc(N3CCC(O)(c4ccc(Cl)cc4)CC3)c([N+](=O)[O-])cc2c1=O | 64.4 µM | 6.46 µM (≈ 3.13 µg/mL) | 25.8 µM (≈ 12.5 µg/mL) |  |
| O=C(O)c1cn(-c2ccc(F)cc2)c2nc(N3CCN(C(=O)C4COc5ccccc5O4)CC3)c([N+](=O)[O-])cc2c1=O (stereo unspecified) | > 54.3 µM | 10.9 µM (≈ 6.25 µg/mL) | 21.7 µM (≈ 12.5 µg/mL) |  |
| O=C(O)c1cn(-c2ccc(F)cc2)c2nc(N3CCC(O)(c4ccc(Cl)cc4)CC3)c([N+](=O)[O-])cc2c1=O | 59.6 µM | 2.89 µM (≈ 1.56 µg/mL) | 11.6 µM (≈ 6.25 µg/mL) |  |
| CCN(CC)C(=O)C1CCCN(c2nc3c(cc2[N+](=O)[O-])c(=O)c(C(=O)O)cn3-c2ccc(F)cc2)C1 (stereo unspecified) | > 122 µM | 3.05 µM (≈ 1.56 µg/mL) | 12.2 µM (≈ 6.25 µg/mL) |  |

| SMILES | IC50 (Vero) | MIC [1] | MIC [2] | IC50 [3] |
| --- | --- | --- | --- | --- |
| CC(C)(C)n1cc(C(=O)O)c(=O)c2cc([N+](=O)[O-])c(N3CCC(O)(c4ccc(Cl)cc4)CC3)nc21 | 125 µM | 3.11 µM (≈ 1.56 µg/mL) | 24.9 µM (≈ 12.5 µg/mL) |  |
| CC(C)(C)n1cc(C(=O)O)c(=O)c2cc([N+](=O)[O-])c(N3CCC4(CC3)OCCO4)nc21 | 144 µM | 0.9 µM (≈ 0.389 µg/mL) | 3.61 µM (≈ 1.56 µg/mL) | 92.5 µM |
| CC(C)(C)n1cc(C(=O)O)c(=O)c2cc([N+](=O)[O-])c(N3CCC(N4CCCCC4)CC3)nc21 | > 137 µM | 1.7 µM (≈ 0.778 µg/mL) | 6.84 µM (≈ 3.13 µg/mL) |  |
| CN1CCN(c2nc3c(cc2[N+](=O)[O-])c(=O)c(C(=O)O)cn3-c2ccc(F)cc2)CC1c1ccccc1 (stereo unspecified) | 124 µM | 0.77 µM (≈ 0.388 µg/mL) | 3.09 µM (≈ 1.56 µg/mL) | 99.3 µM |
| O=C(O)c1cn(-c2ccc(F)cc2)c2nc(N3CCC4(CC3)OCCO4)c([N+](=O)[O-])cc2c1=O | 133 µM | 6.65 µM (≈ 3.13 µg/mL) | 26.6 µM (≈ 12.5 µg/mL) |  |
| CC(C)(C)n1cc(C(=O)O)c(=O)c2cc([N+](=O)[O-])c(N3CCn4cc(C(=O)O)nc4C3)nc21 | > 137 µM | 0.42 µM (≈ 0.192 µg/mL) | 6.86 µM (≈ 3.13 µg/mL) |  |
| O=C(O)c1cn(C2CC2)c2nc(N3CCC(N4CCCCC4)CC3)c([N+](=O)[O-])cc2c1=O | > 142 µM | 7.09 µM (≈ 3.13 µg/mL) | 28.3 µM (≈ 12.5 µg/mL) |  |
| O=C(O)c1cn(-c2ccc(F)cc2)c2nc(N3CCC(N4CCCCC4)CC3)c([N+](=O)[O-])cc2c1=O | > 126 µM | 3.15 µM (≈ 1.56 µg/mL) | 25.2 µM (≈ 12.5 µg/mL) |  |
| O=C(O)c1cn(-c2ccc(F)cc2)c2nc(N3CCN(C(c4ccccc4)c4ccc(Cl)cc4)CC3)c([N+](=O)[O-])cc2c1=O (stereo unspecified) | 102 µM | 1.27 µM (≈ 0.78 µg/mL) | 5.09 µM (≈ 3.13 µg/mL) |  |
| CC(C)(C)NC(=O)C1c2ccccc2CCN1c1nc2c(cc1[N+](=O)[O-])c(=O)c(C(=O)O)cn2C(C)(C)C (stereo unspecified) | 120 µM | 2.99 µM (≈ 1.56 µg/mL) | 6 µM (≈ 3.13 µg/mL) |  |
| CC(C)(C)n1cc(C(=O)O)c(=O)c2cc([N+](=O)[O-])c(N3CCC(n4c(=O)[nH]c5cc(Cl)ccc54)CC3)nc21 | 57.7 µM | 2.88 µM (≈ 1.56 µg/mL) | 11.5 µM (≈ 6.24 µg/mL) |  |
| O=C(O)c1cn2c(n1)CN(c1nc3c(cc1[N+](=O)[O-])c(=O)c(C(=O)O)cn3C1CC1)CC2 | 142 µM | 3.54 µM (≈ 1.56 µg/mL) | 28.4 µM (≈ 12.5 µg/mL) |  |
| CC(C)(C)NC(=O)C1c2ccccc2CCN1c1nc2c(cc1[N+](=O)[O-])c(=O)c(C(=O)O)cn2-c1ccc(F)cc1 (stereo unspecified) | 112 µM | 2.79 µM (≈ 1.56 µg/mL) | 11.2 µM (≈ 6.25 µg/mL) |  |
| CC(C)(C)n1cc(C(=O)O)c(=O)c2cc([N+](=O)[O-])c(N3CCN(C(=O)C4COc5ccccc5O4)CC3)nc21 (stereo unspecified) | 116 µM | 1.45 µM (≈ 0.779 µg/mL) | 5.82 µM (≈ 3.13 µg/mL) |  |
| CC1(C)COCN1c1nc2c(cc1[N+](=O)[O-])c(=O)c(C(=O)O)cn2C1CC1 | 167 µM | 0.51 µM (≈ 0.191 µg/mL) | 4.17 µM (≈ 1.56 µg/mL) |  |
| O=C(O)c1cn(C2CC2)c2nc(N3CCN(C(=O)C4COc5ccccc5O4)CC3)c([N+](=O)[O-])cc2c1=O (stereo unspecified) | 59.9 µM | 12 µM (≈ 6.25 µg/mL) | 6 µM (≈ 3.13 µg/mL) |  |
| CCN(CC)C(=O)C1CCCN(c2nc3c(cc2[N+](=O)[O-])c(=O)c(C(=O)O)cn3C(C)(C)C)C1 (stereo unspecified) | > 132 µM | 3.29 µM (≈ 1.56 µg/mL) | 106 µM (≈ 50 µg/mL) |  |
| O=C(O)c1cn(-c2ccc(F)cc2)c2nc(N3CCN(Cc4ccc5c(c4)OCO5)CC3)c([N+](=O)[O-])cc2c1=O | 57.1 µM | 11.4 µM (≈ 6.25 µg/mL) | 45.7 µM (≈ 25 µg/mL) |  |
| O=C(O)c1cn(C2CC2)c2nc(N3CCC(n4c(=O)[nH]c5cc(Cl)ccc54)CC3)c([N+](=O)[O-])cc2c1=O | 55.5 µM | 2.97 µM (≈ 1.56 µg/mL) | 23.8 µM (≈ 12.5 µg/mL) |  |
| CN1CCN(c2nc3c(cc2[N+](=O)[O-])c(=O)c(C(=O)O)cn3C2CC2)CC1c1ccccc1 (stereo unspecified) | 139 µM | 6.96 µM (≈ 3.13 µg/mL) | 27.8 µM (≈ 12.5 µg/mL) |  |
| O=C(O)c1cn(C2CC2)c2nc(N3CCN(C(=O)c4ccco4)CC3)c([N+](=O)[O-])cc2c1=O | 68.9 µM | 6.9 µM (≈ 3.13 µg/mL) | 27.6 µM (≈ 12.5 µg/mL) |  |
